Laboratory results published in the RNAGym collection of RNA variant scans (doi:10.1126/science.aae0568).
Variants at the floor of the assay were thinned out.

B1: tRNA (parent)
chain: GUUCCGUUGGCGUAAUGGUAACGCGUCUCCCUCCUAAGGAGAAGACUGCGGGUUCGAGUCCCGUACGGAACG

Variants of: B1
Assay: yeast fitness relative to wild type (ratio to wild type); higher = fitter; tRNA-Arg(CCU), competitive growth, 37 C, YPD
Summary of the method: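 Genotype frequency changes were the basis for Darwinian fitness relative to wild type. The frequencies came from 100-nucleotide paired-end sequencing of gene amplicons from the start population and each end population of pooled yeast strains with tRNA-Arg(CCU) gene variants at the native locus. Competition ran in YPD at 37°C for 24 hours in six replicates, genotypes needed ≥ 100 starting reads, and estimates < 0.5 were set to 0.5.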

Row | Variant | yeast fitness
1 | U7C G39C U47A G58A G63A | ≤ 0.5
2 | A14G G48C U64G | 0.503
3 | U3A G18A C22U U64C | ≤ 0.5
4 | C5G C31U C60U A69G | ≤ 0.5
5 | A20G C22U | 0.751
6 | U32A C62U | 0.645
7 | C27A A45C G68A | 0.619
8 | A36G C60U C61U | 0.625
9 | C27A U47A G56C | 0.694
10 | G25C C31U G56A | 0.616
11 | U8C A43G | 0.93
12 | C11U A14U C27U A36U A43G C46U | 0.632
13 | A14G G18A U32A G44A A65C | ≤ 0.5
14 | U3C U7G A14C C31A G50A G52C A65C | ≤ 0.5
15 | U26C U35C G50C G52A | ≤ 0.5
16 | G6A C31G A43C C49A U54C | ≤ 0.5
17 | C4G U59A U64G A65C | ≤ 0.5
18 | U28G G48A C49G G50U | 0.611
19 | C5G A15U G41C C55A | ≤ 0.5
20 | G6A G63A | 0.883
21 | C4U C31G A42C C66U | ≤ 0.5
22 | C5A G9C A42C C49G G68A | ≤ 0.5
23 | A21U C33G | 0.731
24 | U8A U13A A14C U16A | ≤ 0.5

Row | Variant | yeast fitness
25 | G12C U13A A36U | 0.626
26 | U26A C27G | 0.57
27 | A14C G17U C22U C34U | ≤ 0.5
28 | U13C C49G C62U | 0.533
29 | G17A G56C G58C | 0.585
30 | C61A A65G | 0.595
31 | U16A A20G A21G C34U G44A C61A G67C | ≤ 0.5
32 | G10A A21U C27U C49A U64C | ≤ 0.5
33 | U28C U47C | 0.915
34 | C5G U47A G68C | 0.565
35 | C30G C61U | 0.57
36 | U2C U16C A36G | ≤ 0.5
37 | A20U A21C A45U | 0.675
38 | U28C G38A A40C A45G G48A U59A C62U | 0.542
39 | G23A C30U U35G A45U A57C | 0.533
40 | U2G C24G A36G A42C C61U C62G | ≤ 0.5
41 | C5A G10C U26C G51A | ≤ 0.5
42 | A20G A65U | 0.901
43 | A15G U32A G52C G68A | ≤ 0.5
44 | C27G C31U A37G G58C | ≤ 0.5
45 | C33A A36C G63C C66G | 0.53
46 | C30A G44C | 0.795
47 | U2C C24G C49U | ≤ 0.5
48 | C11G U35C C46U C61U | ≤ 0.5

Row | Variant | yeast fitness
49 | G41A G52A | 0.79
50 | C31G G67A | 0.859
51 | C11G C60G C61U | 0.555
52 | G10C C46G G51A G52A | ≤ 0.5
53 | G25A C62A | 0.843
54 | G41C A42U U64C | 0.82
55 | A21G A42C G67A | 0.662
56 | U7C U8C A21U A36U A37C | ≤ 0.5
57 | A15U G25A G68A | 0.698
58 | U3G U26A A65G | ≤ 0.5
59 | U13A U16A C61G | ≤ 0.5
60 | G9C A15U A21C C29A | 0.773
61 | C34A G50A C61G | ≤ 0.5
62 | U26A G58A | 0.928
63 | A20G C31G C46G G50A G67C | ≤ 0.5
64 | A42G A45G C46U | 0.726
65 | U2C G10A C49A A65U | ≤ 0.5
66 | G10A C34A | 0.712
67 | A40C A43U C60U | 0.588
68 | C24A A40G C49A | ≤ 0.5
69 | G6A C34A A37C A40U | ≤ 0.5
70 | U53A G63A | 0.618
71 | A43U C46U C49U | 0.731
72 | C5U A20C G58A | ≤ 0.5

Row | Variant | yeast fitness
73 | C4A C22G | 0.65
74 | A15C U16C C31G A69U | ≤ 0.5
75 | A14G C29A | 0.581
76 | U8G C33A C49U C66G | ≤ 0.5
77 | G17A G25C A40U G63A | ≤ 0.5
78 | A43G A45G | 0.745
79 | C33G A36C A57U | ≤ 0.5
80 | C5A U13A A45C A69C | 0.542
81 | A36C A45C U54A A57U A65U | ≤ 0.5
82 | C46U U54C A57G | 0.622
83 | G38C C61A G67A | ≤ 0.5
84 | C22G C46U | 0.929
85 | A20G C22G C49G | 0.568
86 | U28C C29U G63C A65U | ≤ 0.5
87 | U7C U16G G17A C49U C62A | 0.506
88 | U2C A65U | 1.05
89 | U3A C4A U16A A36C G48A G67A | ≤ 0.5
90 | U13A C62A | 0.668
91 | C11U A42G C60G | ≤ 0.5
92 | C29U C34G A36C | ≤ 0.5
93 | U3G G67C | 0.825
94 | C5U U35C U54C C55A | ≤ 0.5
95 | C4G U47C | 0.865
96 | U2A C11G U28A A65G | ≤ 0.5

Row | Variant | yeast fitness
97 | U3C G41A | 0.879
98 | C4G C5G G10A G18A A42C | ≤ 0.5
99 | U2A G9A U19C | 1.03
100 | A20U C33U C61U A70U | ≤ 0.5
101 | C5U A20U C60A | ≤ 0.5
102 | C29U U35C A65U | ≤ 0.5
103 | G38C C46U A69U A70G | ≤ 0.5
104 | C5U A14G C46G A65U | ≤ 0.5
105 | A21U C30U G48A G67C A69U | ≤ 0.5
106 | U26G C30U G52A | 0.519
107 | C5G A36G | 1.01
108 | A15G C30G A40U A42C C49G | ≤ 0.5
109 | C30G A37C G68A | ≤ 0.5
110 | A43C G48A | 1.06
111 | A21G C22U C24U A37U A45G C46G G68C | ≤ 0.5
112 | U13A C33G A36G C49A | ≤ 0.5
113 | G6A A20C A65G | 0.672
114 | C33U A36G G39A G44A C55G U59C | ≤ 0.5
115 | A20G C55G | 0.586
116 | U7G C27G U28G C66U | ≤ 0.5
117 | G12A C46U | 0.9
118 | U3C G18A U32G A37G A43C G51A | ≤ 0.5
119 | A20G C29U | 0.88
120 | A42G G51A A57C U59C C60U | ≤ 0.5

Row | Variant | yeast fitness
121 | C46U A65G | 0.877
122 | A15U C24A | 0.53
123 | C27G A37G G39A C61G | 0.821
124 | C11U A40U A69C | 0.646
125 | U2A G6C U16C C24U A36G | ≤ 0.5
126 | C5U A37U A42U U59A | 0.537
127 | C31G A57C | 0.617
128 | U3A A14G G23C A70C | 0.573
129 | C34G G48C C66U | 0.562
130 | C5U A21U C30G A42G U59C C66G G68A | ≤ 0.5
131 | C5G A37C | 0.731
132 | G9A C11A G38C G58A C60G | ≤ 0.5
133 | C5G U54G | 0.654
134 | U32A C33A C46G | ≤ 0.5
135 | G38A C60G | 0.623
136 | U7A A70G | 0.829
137 | U26A U32C A57C C62U | ≤ 0.5
138 | C5G G41C U54A | ≤ 0.5
139 | C4U A15C G17A G18A A36C C55U C66A | ≤ 0.5
140 | G6C G12A A21G C66U | ≤ 0.5
141 | U19C G39A | 0.952
142 | C27U C33U A37U G51A A70G | 0.552
143 | C60G A69G | 0.597
144 | U8C U13G | 0.841

Row | Variant | yeast fitness
145 | U13C G48A C61G A69C | 0.594
146 | C27U C31U G67C | 0.727
147 | C5U C27A G41C A57U | ≤ 0.5
148 | C4A C24G G44C A70U | ≤ 0.5
149 | C27U C34G A45U C60A | ≤ 0.5
150 | A14G G23A C34A | ≤ 0.5
151 | G6C G12A G51A | 0.538
152 | U8A A14C G17C C24U A45U G67C | ≤ 0.5
153 | U26A C30A A36U G52A G58A | ≤ 0.5
154 | A37U G50C C66U | 0.593
155 | U16A C31A A65C | ≤ 0.5
156 | A21G C60G | 0.667
157 | U3A C4U G25C G48A | ≤ 0.5
158 | A14U A15C C24A U26A G50C | 0.544
159 | C11U C31U A42C G44A A45U | ≤ 0.5
160 | G23C G48C | 0.686
161 | G41C A45U G67C | 0.607
162 | A21G C33U C60A | ≤ 0.5
163 | C27G G68A | 0.607
164 | C5U U7G A57U | ≤ 0.5
165 | G9U A14G G18A C46A C49G | ≤ 0.5
166 | G6A C27U C29A G58C | ≤ 0.5
167 | G12A A20U C34A C55G C66A | ≤ 0.5
